PKD1 kinase inh: inhibitors of human PKD1 kinase, biochemical, fluorescence polarization; Serine/threonine-protein kinase D1 (Homo sapiens), Q15139; PKD1 kinase fluorescence polarization assay; inhibition, % (test concentration not listed); actives 0.056% (n = 200,000); in the data active means inhibition above about 50%
Redox H2O2 prof: compounds producing H2O2 with reducing agent – biochemical, NIH compound library profiling, artefact control for MLSCN library redox annotation, primary screen; activation, % at 10 µM; DTT-dependent redox cycling H2O2, phenol red/HRP absorbance; 100% = 100 µM peroxide control, 0% = buffer; actives 0.03% (n = 200,000);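 active means activation of at least 50% relative to the plate's high and low controls in the primary single-dose screen; inactive means activation below 50%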;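 further: compound incubated with DTT at 0.8 mM final as the reducing agent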
ROMK mod: ROMK potassium channel modulators, primary screen, cell-based, thallium flux, MLSMR library | ATP-sensitive inward rectifier potassium channel 1 (Homo sapiens), P48048 | Tet-inducible ROMK, thallium flux fluorescence; actives lie on both sides | B-score at 10 µM | actives 2% (n = 130,000) | AID 1918, 2009;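 active means signal ratio slope over the read window, or its plate-corrected B-score, at least 3 SD from the plate mean, either direction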;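 further: B-score of the F/F0 ratio slope over 7 to 12 s after thallium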
MDM2 E3 inh: MDM2-luciferase reporter signal enhancers, primary screen, MDM2 E3 ligase inhibitor project, cell-based, luminescence, 1536-well | E3 ubiquitin-protein ligase Mdm2 (Homo sapiens), Q00987 | cell-based MDM2 ubiquitination luciferase reporter, 2 h; 0 = plate control, 100 = twice control, blank-subtracted | signal enhancement, % at 5 µM | actives 0.11% (n = 210,000) | AID 1230, 2008;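 active means signal enhancement of 30% or more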;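 further: luminescence tracks abundance of the self-degrading MDM2-luciferase fusion protein; higher signal means inhibition of MDM2 E3 ligase activity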
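Assay system: stable mammalian line carrying autodegrading MDM2–luciferase fusion reporter; Input: 2000 cells in each well; Compound dosing: single-point 5 µM; Schedule: 2 h compound exposure at 37 °C; Signal: SteadyLite luciferase luminescence after 15 min room-temperature reagent incubation; Evaluation: % luminescence enhancement versus blank-corrected plate control mean; Benchmarks: plate controls and plate blanks.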
Cl transport mod: KCC2 cotransporter modulators, thallium flux, primary screen, cell-based, HEK293 KCC2, FluoZin-2 fluorescence, MLSMR. Solute carrier family 12 member 5 (Homo sapiens), Q9H2X9. KCC2 cells, thallium flux FluoZin-2 fluorescence. B-score of Tl+ flux slope (higher = more flux/activation; lower = inhibition) at 10 µM. actives 2.2% (n = 190,000). AID 1456, 2008;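 active means thallium flux slope and its plate-corrected score both differing from the plate sample mean at a set confidence after two filtering rounds, in either direction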;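 further: slope of fluorescence scaled to starting intensity during 10 to 20 s after thallium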
Target sequence (Q9H2X9 whole entry, looked up): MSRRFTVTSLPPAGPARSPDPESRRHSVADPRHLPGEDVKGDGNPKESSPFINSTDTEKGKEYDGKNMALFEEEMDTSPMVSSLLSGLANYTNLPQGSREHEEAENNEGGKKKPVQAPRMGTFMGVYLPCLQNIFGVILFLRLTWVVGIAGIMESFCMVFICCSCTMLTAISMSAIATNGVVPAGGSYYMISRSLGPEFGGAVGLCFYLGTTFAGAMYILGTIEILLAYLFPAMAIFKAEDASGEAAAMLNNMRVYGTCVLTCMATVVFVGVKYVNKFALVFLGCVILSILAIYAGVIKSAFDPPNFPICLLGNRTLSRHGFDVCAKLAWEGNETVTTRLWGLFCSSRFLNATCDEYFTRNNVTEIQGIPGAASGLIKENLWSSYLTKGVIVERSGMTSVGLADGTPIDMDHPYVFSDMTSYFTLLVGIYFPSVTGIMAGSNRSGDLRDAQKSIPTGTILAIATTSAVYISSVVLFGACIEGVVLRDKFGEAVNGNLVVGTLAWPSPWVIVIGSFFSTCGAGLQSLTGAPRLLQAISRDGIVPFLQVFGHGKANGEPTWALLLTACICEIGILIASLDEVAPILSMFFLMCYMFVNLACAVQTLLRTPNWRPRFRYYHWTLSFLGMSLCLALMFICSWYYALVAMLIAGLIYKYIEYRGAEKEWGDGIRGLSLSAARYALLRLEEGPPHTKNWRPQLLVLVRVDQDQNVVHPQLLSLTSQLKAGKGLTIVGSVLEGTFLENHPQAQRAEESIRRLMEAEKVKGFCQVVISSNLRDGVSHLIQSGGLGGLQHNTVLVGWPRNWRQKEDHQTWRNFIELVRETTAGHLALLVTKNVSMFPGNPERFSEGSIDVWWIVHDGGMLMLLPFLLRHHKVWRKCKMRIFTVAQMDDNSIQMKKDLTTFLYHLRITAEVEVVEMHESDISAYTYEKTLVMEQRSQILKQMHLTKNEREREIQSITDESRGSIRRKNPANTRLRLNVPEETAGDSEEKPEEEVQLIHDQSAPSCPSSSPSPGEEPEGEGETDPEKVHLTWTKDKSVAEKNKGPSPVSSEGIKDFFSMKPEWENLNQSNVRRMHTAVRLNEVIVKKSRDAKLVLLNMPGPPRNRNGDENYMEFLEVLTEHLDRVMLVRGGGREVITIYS
p97 ATPase inh: inhibitors of human p97 ATPase, primary screen, biochemical; Transitional endoplasmic reticulum ATPase (Homo sapiens), P55072; recombinant p97 ATPase, Kinase-Glo ATP luminescence, 3 h; inhibition, % at 8 µM; actives 0.42% (n = 220,000); AID 1481, 2009; in the data active means inhibition above about 15%;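 further: 0% = DMSO vehicle and 100% = wells lacking enzyme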
p97 inh conf: p97 ATPase inhibitors, retest, confirmation, biochemical; shares compounds with p97 ATPase inh; recombinant p97 ATPase, Kinase-Glo ATP luminescence; inhibition, % at 8 µM; actives 44% (n = 760);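 active means percent inhibition of p97 ATPase above a set limit, the primary screen's mean plus 3 SD, cut at about 15% in these data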;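 further: 0% = DMSO wells and 100% = wells lacking p97 protein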
Numbers without * were called inactive; . = not tested or not shown; ! = not confirmed by another sample. Shown are actives, neighbours in structure and some others; about 3.4% of the full set was active somewhere.

SMILES	PKD1 kinase inh	Redox H2O2 prof	ROMK mod	MDM2 E3 inh	Cl transport mod	p97 ATPase inh	p97 inh conf
CCOC(=O)C1CCCN(C(=O)c2cccc(NC(=O)C(CC)CC)c2)C1 (stereo not given)	4	0	0.98	-18	0	4	.
COc1cc(C)c(-c2[nH]ncc2-c2csc(C)n2)c(O)c1	0	-1	-0.46	.	0.056	0	.
CN1c2ccccc2C(C)(C)C12C=Nc1c(cc(N3CCOCC3)c3ccccc13)O2 (stereo not given)	9	-3	.	-13	-0.44	29*	3
O=[N+]([O-])c1c(NCc2ccco2)ccc2nonc12	.	.	.	-11	-0.23	18*	9
CN(C)CCC(O)(c1ccccc1)c1ccccc1	-2	0	-0.75	-9	.	-1	.
COc1ccc(C2c3[nH]c4ccccc4c3CCN2C(=O)c2cc3ncccn3n2)c(F)c1 (stereo not given)	-7	1	0.82	-18	1	5	.
CCCNC(=O)CSc1nnc(-c2ccc(F)cc2)o1	-9	0	1.2	-5	0.72	6	.
COc1cc(OC)cc(C(=O)NNC(=S)Nc2ccc(S(N)(=O)=O)cc2)c1	2	-2	-0.63	10	0.49	21*	25*
COc1cc(NC(C)=O)c2ncccc2c1NC(C)=O	.	.	.	.	.	5	.
C#CCOCCOCCOCCNc1nc(N2CCN(C(=O)[C@H](Cc3cc4ccccc4[nH]3)n3cc([C@@H](N)CC(C)C)nn3)CC2)nc(N2CCN(C(=O)[C@H](Cc3cc4ccccc4[nH]3)n3cc([C@@H](N)CC(C)C)nn3)CC2)n1	2	0	.	.	-0.2	27*	27*
CC1=NN(c2nc(-c3ccc(Cl)cc3)cs2)C(=O)C1	-4	-6	0.17	-9	-0.57	16*	7
Cc1nc(=S)c2ccccc2[nH]1	-4	0	0.74	-8	.	-1	.
O=S(=O)(CCSc1nc2ccccc2s1)c1nc2ccccc2s1	-8	0	-0.55	-25	.	23*	17*
NC(=S)N/N=C/c1coc2ccc(O)cc2c1=O	.	.	.	-17	-0.41	15*	11
CCC(=Nc1ccc(N)cc1)C1=C(O)C(C(=O)OC)C(C)(C)CC1=O (stereo not given)	2	3	.	-3	-1.6	15*	4
CC(Oc1ccccc1)C(=O)Nc1ccccc1F (stereo not given)	-1	0	-0.25	-16	1.6	3	.
COC(=O)CN1C(=S)N(c2ccc(OC)cc2)C(=O)/C1=C/c1ccc(OC)cc1	-3	0	-0.17	2	0.18	4	.
CCOC(=O)N1CCC(NC(=O)CS(=O)(=O)Cc2nc(-c3ccc(C)cc3)oc2C)CC1	-8	-1	.	-21	0.44	6	.
O=C1NC(=S)S/C1=C\C=C\c1ccc([N+](=O)[O-])o1	.	.	.	.	2.2	45*	18*
Clc1ccc(Cc2ccccc2)nn1	-4	3	.	-6	-0.02	-5	.
CCNC(=O)Oc1ccc[nH]c1=O	.	.	-1.2	-10	0.48	17*	5
CSc1ccccc1NC(=O)c1cnc2n(c1=O)CCS2	7	-1	.	-7	-0.17	-2	.
C#CCOCCOCCOCCNc1nc(N2CCN(C(=O)[C@H](Cc3ccc(O)cc3)n3cc([C@@H](N)C(C)CC)nn3)CC2)nc(N2CCN(C(=O)[C@H](Cc3cc4ccccc4[nH]3)n3cc([C@@H](N)C(C)CC)nn3)CC2)n1 (stereo not given in full)	4	0	.	.	-0.35	25*	13
COc1ccc(O)c(C(=O)c2cc(C#N)c(=O)n(-c3c(C)n(C)n(-c4ccccc4)c3=O)c2)c1	2	1	.	2	1.3	2	.
NC(=O)N/N=C/c1cc(Br)ccc1OC(=O)c1ccccc1	2	0	0.76	1	-0.025	16*	23*
SMILES	PKD1 kinase inh	Redox H2O2 prof	ROMK mod	MDM2 E3 inh	Cl transport mod	p97 ATPase inh	p97 inh conf
O=C(c1nnsc1S(=O)(=O)c1ccc(Cl)cc1)N1CCOCC1	3	-2	-0.12	-18	0.032	6	.
COc1ccc(NC(=O)CSc2nc3[nH]ncc3c(=O)n2-c2ccccc2C)cc1OC	10	-1	-0.42	-3	-2.3	-4	.
COc1ccccc1CNC(=O)C(C)Sc1ccsc1[N+](=O)[O-] (stereo not given)	-1	1	1.7	-5	-1.6	20*	8
COc1ccc(CNC(=S)Nc2ccc(S(N)(=O)=O)cc2)cc1	9	-1	0.62	-93	-3.6	-1	.
CCC(=O)Nc1ccc(Br)c(Cl)c1	-7	0	-0.83	-3	0.15	16*	11
CN(C)C=NC(=O)c1cn(-c2ccc(F)cc2)c(=O)c2ccccc12	4	9	0.4	-21	.	16*	2
CC(=O)c1ccc2c(c1)C1C=CCC1C(C(=O)O)N2 (stereo not given)	-1	-1	0.7	-3	-0.025	20*	30*
Cc1ccc(Cl)cc1N1CCN(S(=O)(=O)N2CCCCC2)CC1	6	0	0.22	-8	0.99	-1	.
Brc1ccc2[nH]c3nc(SCCN4CCOCC4)nnc3c2c1	5	0	0.72	-4	-0.13	17*!	7
CC(C)c1ccc(-c2noc(C3CCCN(C(=O)c4ccc(F)cc4F)C3)n2)cc1 (stereo not given)	14	1	.	-6	-0.41	-1	.
Cc1cc(-c2ccccc2)n2nc(C)c(C#N)c2n1	-6	0	-0.53	-10	-0.022	2	.
COc1ccc(NC(=O)/C(N=Nc2cc(S(=O)(=O)Nc3ccc(OC)cc3)ccc2OC)=C(\C)O)cc1	-4	-2	-1.6	-11	0.2	-3	.
Cc1ccc(C(=O)NC(NC(=O)c2ccc(C)cc2)C(Cl)Cl)cc1	-6	-3	.	5	0.097	-5	.
Cc1ccc(C)n1Cc1ccc(C(=O)O)cc1	2	1	0.54	-9	1.9	28*	12
Nc1c(C(=O)O)sc2nc(-c3ccccc3)cc(-c3ccccc3)c12	.	.	0.72	-14	0.42	23*	7
O=C1c2ccc([N+](=O)[O-])cc2NC(c2ccco2)N1/N=C/c1ccco1 (stereo not given)	.	.	.	.	-0.93	16*	8
CC(C)OC(=O)CSc1n[nH]c(-c2cccnc2)n1	18	2	-0.0049	0	-0.36	15*	3
